# High-throughput results from PubChem.
# ASAP1 inh: inhibitors of human ASAP1 ArfGAP activity; Q9ULH1; ASAP1-stimulated ARF1 GTP hydrolysis, GDP FP detection; inhibition, % at 16.5 µM; 360,000 tested, 0.19% active; AID 624377; in the data active means inhibition above about 25%;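 further: 0% = vehicle with enzyme and substrate and 100% = no enzyme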
# Target sequence (Q9ULH1 325-724 limits assumed): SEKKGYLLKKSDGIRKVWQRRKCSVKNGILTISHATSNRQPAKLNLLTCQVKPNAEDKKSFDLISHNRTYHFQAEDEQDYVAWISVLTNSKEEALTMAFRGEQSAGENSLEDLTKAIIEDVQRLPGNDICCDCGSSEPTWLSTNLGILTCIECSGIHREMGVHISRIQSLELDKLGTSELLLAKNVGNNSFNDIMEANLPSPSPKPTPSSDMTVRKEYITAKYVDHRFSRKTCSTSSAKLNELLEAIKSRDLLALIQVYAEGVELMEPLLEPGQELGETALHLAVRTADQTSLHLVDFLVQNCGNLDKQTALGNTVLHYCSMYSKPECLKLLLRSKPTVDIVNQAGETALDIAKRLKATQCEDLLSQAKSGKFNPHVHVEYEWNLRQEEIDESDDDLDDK
# ARFGAP1 inh: rat ARFGAP1 inhibition; inhibition, % at 16.5 µM; Arfgap1-stimulated ARF1 GTP hydrolysis, GDP FP detection; 360,000 tested, 0.26% active;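 active means inhibition above a per-plate limit, mean inhibition of low control wells plus 3 SD, cut at about 25% in these data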;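 further: 0% = DMSO wells with enzyme and 100% = wells lacking Arfgap1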
# Target sequence (Q62848 1-136 limits assumed): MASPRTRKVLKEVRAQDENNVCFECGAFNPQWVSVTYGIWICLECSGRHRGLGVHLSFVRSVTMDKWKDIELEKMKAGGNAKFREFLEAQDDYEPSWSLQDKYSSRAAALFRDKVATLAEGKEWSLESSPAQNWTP
#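 Assay system: Rat Arfgap1 GAP domain (His6, aa 1-136), purified enzyme | Buffer or medium: HEPES 25 mM pH 7.5, NaCl 150 mM, MgCl2, DTT | Schedule: GTP hydrolysis reaction 2 h at 25 °C | Signal: FP of antibody-bound GDP Alexa 633 tracer, ex 620/em 688 nm | Measure: Percent inhibition of Arfgap1-stimulated GTP hydrolysis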
# PAFAH2 inh: inhibitors of human PAFAH2; Q99487; recombinant PAFAH2, FP-rhodamine activity probe, fluorescence polarization; AID 492956; inhibition, % at 3.39 µM; 340,000 tested, 0.99% active;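 active means inhibition above the mean over all tested compounds plus 3 SD, cut at about 30% in these data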;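 further: inhibitors block probe labeling of enzyme so polarization drops; 0% = enzyme with DMSO and 100% = wells lacking PAFAH2 protein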
# PAFAH1B3 FP inh: blocks human PAF acetylhydrolase 1B catalytic subunit 3; 340,000 tested, 0.28% active; recombinant PAFAH1B3, FP-rhodamine probe, fluorescence polarization; inhibition, % at 3.39 µM; AID 492972; Q15102;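 active means inhibition above the screen-wide average of all tested compounds plus 3 SD, cut at about 25% in these data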;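 further: 0% = enzyme with DMSO only and 100% = wells lacking PAFAH1B3 protein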
# pPAFAH FP inh: pPAFAH (human) enzyme inhibition. inhibition, % at 3.39 µM. Q13093. 330,000 tested, 1.5% active. recombinant pPAFAH, FP-rhodamine probe fluorescence polarization;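 active means inhibition above the mean inhibition across the screen plus 3 SD, cut at about 25% in these data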;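 further: inhibitors block binding of the rhodamine activity-based probe so polarization drops; 0% = enzyme with DMSO and 100% = wells lacking pPAFAH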
# PAFAH1B2 inh: inhibitors of human PAFAH1B2. P68402. 340,000 tested, 1.2% active. recombinant PAFAH1B2, FP-rhodamine activity probe, fluorescence polarization. inhibition, % at 3.39 µM;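 active means inhibition above the mean of all tested compounds plus 3 SD, cut at about 24% in these data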;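 further: 0% = enzyme with DMSO and 100% = wells lacking PAFAH1B2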
# PAFAH2 FP conf: confirmation of human PAFAH2 inhibitors; 2,300 tested, 65% active; AID 493030; recombinant PAFAH2, FP-rhodamine activity probe, fluorescence polarization; inhibition, % at 3.39 µM; shares compounds with PAFAH2 inh;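 active means mean inhibition over three repeats above a set limit taken from the earlier primary screen, cut at about 30% in these data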;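 further: inhibitor blocks binding of rhodamine activity probe so polarization falls; 0% = enzyme with DMSO and 100% = wells lacking PAFAH2 protein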
# * hit, by the source's call; . = no result given. Sampled rows, rich in hits. Any-hit rate of the full collection: about 2.7%.
SMILES,ASAP1 inh,ARFGAP1 inh,PAFAH2 inh,PAFAH1B3 FP inh,pPAFAH FP inh,PAFAH1B2 inh,PAFAH2 FP conf
COC(=O)C(C(C)=O)C1=C/C(=N\S(=O)(=O)c2ccc(C)cc2)c2ccccc2C1=O (stereo not drawn),.,.,4.0,1.0,2.8,1.4,.
CC(=O)Nc1cccc(C(=O)OCC(=O)Nc2ccc(Cl)cn2)c1,-1.0,-0.9,43.5*,3.3,-2.3,1.2,33.2*
Cc1noc(C)c1NC(=O)N(C)C[C@H]1Oc2ccc(NC(=O)NC3CCCCC3)cc2C(=O)N([C@H](C)CO)C[C@@H]1C,0.5,-1.0,1.2,16.3,-3.2,5.5,.
COc1ccc(-c2csc(C(C)(O)c3ccccc3)n2)cn1 (stereo not drawn),2.8,9.8,.,.,.,.,.
COc1cc(C(=O)OCC(=O)NCC2CCCCC2)ccc1OCC(C)C,-5.1,10.9,67.5*,-2.2,15.1,2.1,60.6*
O=C(Nc1ccc(Oc2ccccc2)cc1)c1ccc2sc([C@H]3C[C@H](O)[C@@H](CO)O3)nc2c1,1.8,23.4,.,.,.,.,.
CCOc1ccc(C2=CC(=O)C[C@H](c3ccc(OC)cc3)C2)cc1,5.2,-4.1,-0.4,-2.5,1.4,7.4,.
Cn1c(SCC(=O)c2ccc(O)c(O)c2)nnc1-c1ccccc1,10.4,0.3,19.3,5.7,.,9.8,.
O=C1CCC(C(=O)N2CCN(c3ccccc3)CC2)CN1Cc1ccc(Cl)cc1 (stereo not drawn),1.4,1.6,.,.,.,.,.
COc1cc(/C=C/C(=O)OCC(=O)c2ccc(S(=O)(=O)N3CCCCC3)cc2)cc(OC)c1OC,-17.4,-2.2,3.7,-1.1,.,2.0,.
O=C(Nc1nc(-c2ccccc2)cs1)c1ccc(=O)[nH]c1,7.1,0.2,-5.1,0.6,-1.9,-0.8,.
CC1C=CCC2C(=O)N(c3ccc(Cl)cc3O)C(=O)C12 (stereo not drawn),-5.1,-2.4,34.9*,9.5,2.8,6.9,22.8
Cc1ccc(S(=O)(=O)N(C)C)cc1NC(=O)COC(=O)c1ccc2c(c1)OCCO2,-4.7,-1.8,64.1*,6.5,10.9,8.5,64.2*
CCc1nc2ccc(C(=O)NCCCn3ccnc3)cn2c1N(C)Cc1cc2ccccc2s1,-1.3,-1.0,.,.,.,.,.
CC(=O)c1ccc(NC(=O)COC(=O)/C=C/c2cccs2)cc1,8.7,-14.2,57.0*,5.0,-6.7,9.2,46.1*
CC(=O)c1c(C)[nH]c(C(=O)OCC(=O)Nc2ccccc2Cl)c1C,-6.0,5.0,32.9*,10.1,-4.2,0.8,20.0
CC1=NN(c2ccc(C)cc2)C(=O)/C1=C/c1ccc(-c2cc([N+](=O)[O-])ccc2O)o1,11.6,-0.9,34.4*,20.2,.,10.5,20.1
N/C(=N\OC(=O)c1cccs1)C1(c2ccc(Cl)cc2Cl)CC1,13.7,1.4,58.0*,5.5,2.2,7.1,30.2*
O=C(COC(=O)c1ccc(O)cc1)Nc1ccccc1[N+](=O)[O-],-8.8,6.8,68.9*,6.4,0.2,0.1,67.5*
CCOC(=O)C1=C(CCc2ccccc2)NC(=O)NC1c1cccc([N+](=O)[O-])c1 (stereo not drawn),6.0,3.7,-5.3,0.7,0.1,-2.8,.
CCCNC(=O)COC(=O)/C=C/c1ccco1,-9.0,-9.3,35.7*,2.3,0.1,6.7,28.2
N#Cc1ccccc1NC(=O)COC(=O)c1ccc2c(c1)OCCO2,3.8,10.6,73.1*,7.4,12.6,0.8,69.1*
O=C(NCc1cc([N+](=O)[O-])ccc1O)c1cccnc1Sc1ccccc1Cl,-3.4,6.8,39.1*,4.2,2.9,0.2,32.0*
COc1ccc(C(=O)OCC(=O)NC2CCCC2)c(OC)c1OC,-6.9,9.2,89.4*,3.8,12.4,1.4,80.8*
COc1ccc(OC)c(/C=C/C(=O)OCC(=O)NCc2ccccc2)c1,-9.9,1.4,46.4*,3.4,5.8,0.4,28.1
SMILES,ASAP1 inh,ARFGAP1 inh,PAFAH2 inh,PAFAH1B3 FP inh,pPAFAH FP inh,PAFAH1B2 inh,PAFAH2 FP conf
C=CCn1c(C)cc(C(=O)COC(=O)/C=C/c2c(C)nn(C3CCS(=O)(=O)C3)c2Cl)c1C (stereo not drawn),2.0,5.8,52.5*,2.1,5.5,-3.9,42.7*
COc1ccc(C(=O)OCC(=O)NC23CC4CC(CC(C4)C2)C3)c(OC)c1OC,6.1,5.9,86.4*,10.2,23.4,11.2,85.6*
CCC1(CC)Cc2ccccc2C2=C(C(=O)N3CCCCC3)C(=O)C(=O)N21,-5.5,0.6,3.5,3.5,2.7,17.2,.
Nc1[nH]n2c(=O)cc(-c3ccccc3)nc2c1N=Nc1ccccc1,0.1,-0.6,31.5*,9.0,9.4,13.8,26.6
COc1ccc(CC(=O)OC(C)CN2CCCC2)cc1 (stereo not drawn),2.1,3.3,-2.1,-4.2,-1.9,-1.8,.
CCOc1ccc(NC(=O)/C=C/c2ccc(OC)cc2)c([N+](=O)[O-])c1,-12.3,1.6,-12.1,-13.2,-5.0,-11.5,.
Cc1ccc(S(=O)(=O)N(C)c2ccc(OC(=O)c3cccs3)cc2)cc1C,-4.1,-10.2,33.5*,11.0,11.6,0.5,25.3
OC(c1ccccc1)(c1ccccc1)c1nccc2ccccc12,4.5,-6.8,1.7,12.5,.,3.2,.
O=C(NCc1ccccc1)[C@@H]1CCCN1C(=O)[C@H]1CCCN1C(=O)c1ccccc1F,5.7,-7.1,.,.,.,.,.
CCOC(=O)N1CCN(C(=O)Cc2ccc(Cl)cc2)CC1,6.0,-0.3,1.5,6.2,0.8,2.8,.
COc1cc([N+](=O)[O-])ccc1NC(=O)COC(=O)c1n[nH]c2ccccc12,-0.6,4.7,7.0,2.6,-1.1,-0.8,.
Cc1c(C)c2ccc(OCC(=O)N[C@@H](Cc3ccccc3)C(=O)O)cc2oc1=O,3.1,0.8,-2.7,6.8,1.0,-1.2,.
O=C(COC(=O)c1ccc(F)cc1F)Nc1ccc(Cl)cn1,-3.3,13.8,38.6*,6.2,14.0,3.5,31.1*
Cc1cc(Nc2ccccc2)nn1C(=O)c1ccccc1,0.9,15.5,6.3,16.6,12.7,5.8,.
CC(=O)c1ccccc1NC(=O)COC(=O)/C=C/c1cccs1,6.8,2.9,53.0*,4.1,3.8,-2.2,39.5*
COc1ccccc1/C=C/c1nc2ccc(OC(C)=O)cc2c(=O)o1,-5.0,-4.5,77.7*,9.2,13.3,1.5,66.7*
CCOC(=O)C1CCCN(C(=O)c2cc(F)cc(F)c2)CC1 (stereo not drawn),18.6,2.8,.,.,.,.,.
N#Cc1c(N)nc2c(c1N)CC(=O)N2c1ccccc1-c1ccccc1,3.4,9.8,-2.1,11.0,0.3,3.3,.
NC(=O)Nc1ccc(C(=O)OCC(=O)Nc2ccc(Cl)cn2)cc1,9.6,-4.7,82.4*,4.6,8.6,5.0,71.8*
